Data set [1] is described as follows: Dissociation constant, pKa of the compound. It counts as physicochemical. In a few lines: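 UV spectrophotometric determination on 10^-4 M aqueous solutions, by two methods. First, spectra were recorded at pH between 2 and 12 with ionic strength fixed at 0.01. Second, solutions at pH 2 (0.5 N HCl) were titrated with 0.5 N NaOH up to pH 12. pKa was derived with the Henderson-Hasselbalch equation and absorption-spectra extrapolation.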

In a further data set the test system is Escherichia coli. The experiment in a line: Antibacterial activity against Escherichia coli K12 JM109 overexpressing beta-lactamase. It counts as functional. In a few lines: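 Broth microdilution in Mueller Hinton broth against E. coli K12 JM109 overexpressing AmpC from a heat-sensitive pOGO plasmid. Ampicillin MIC determined with and without boronic acids; final inoculum 5 × 10^5 CFU/mL; DMSO below 5%.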

In general, pKa refers to the pH at which an ionisable group is half protonated. The low end stands for a stronger acid or weaker base, the high end for a weaker acid or stronger base. Broadly, the MIC is the lowest concentration that inhibits growth of the organism. The low end stands for inhibition by little substance, the high end for a need for much substance. Turning to `O=CN(C=O)Cc1ccc2sc(B(O)O)cc2c1`, the pKa in data set [1] turned out to be 6.39. In the data set on Escherichia coli, it took 92 µM to inhibit growth (MIC). Take `OCCN(CCO)Cc1ccc2sc(B(O)O)cc2c1`: the pKa in data set [1] was 6.39.

Consider `O=CNCc1ccc2sc(B(O)O)cc2c1`, for which the pKa in data set [1] amounted to 6.6.

For `O=[N+]([O-])c1cccc(NCc2ccc3sc(B(O)O)cc3c2)c1`, the pKa in data set [1] turned out to be 6.39. In addition, the MIC against Escherichia coli was found to be 78 µM.

For `OB(O)c1cc2cc(CNc3ccc(C(O)(C(F)(F)F)C(F)(F)F)cc3)ccc2s1`, the pKa in data set [1] was 6.39.

`OB(O)c1cccc(NCc2ccc3sc(B(O)O)cc3c2)c1` gave a pKa in data set [1] of 6.39. As for `CC(=O)c1ccc(NCc2ccc3sc(B(O)O)cc3c2)cc1`, in data set [1], the pKa is 6.39. In addition, the MIC against Escherichia coli turned out to be 314 µM. As for `O=C(O)c1cccc(NCc2ccc3sc(B(O)O)cc3c2)c1`, the pKa in data set [1] was 6.39. In data set [1], `O=C(O)CNCc1ccc2sc(B(O)O)cc2c1` displayed a pKa of 6.39. The compound also gave an MIC in the data set on Escherichia coli of 92 µM. Regarding `Nn1cn[n+](Cc2ccc3sc(B(O)O)cc3c2)c1`, in data set [1], the pKa amounted to 6.39. In the data set with Escherichia coli, this compound gave a minimal inhibitory concentration (MIC) of 117 µM.

`OB(O)c1cc2cc(CSc3ccccc3)ccc2s1` gave a pKa in data set [1] of 6.39. The compound also had an MIC in the data set with Escherichia coli of 84 µM. In data set [1], `OB(O)c1cc2cc(COCc3ccccc3)ccc2s1` returned a pKa of 6.39. On the same count and under the same terms, then `OB(O)c1cc2cc(COc3ccc(Cl)c(Cl)c3)ccc2s1`, with 6.39.

Regarding `Cc1ccc2sc(B(O)O)cc2c1`, the pKa in data set [1] worked out at 6.39. This compound also displayed an MIC in the data set on Escherichia coli of 117 µM.

Consider `OB(O)c1cc2ccccc2s1`, for which the pKa in data set [1] was found to be 6.39. 359 µM was the least that counted as inhibitory in the data set on Escherichia coli (MIC). Regarding `OB(O)c1cc2cc(CNc3ccc(N4CCOCC4)cc3)ccc2s1`, the pKa in data set [1] was found to be 6.39. `OB(O)c1cc2cc(Cn3ccnc3)ccc2s1` yielded a pKa in data set [1] of 6.39. For the same compound, the lowest concentration to inhibit growth with Escherichia coli (MIC) was 94 µM. Compound `OCc1ccc2sc(B(O)O)cc2c1` returned a pKa in data set [1] of 6.39.

In data set [1], `OB(O)c1cc2cc(COc3ccccc3)ccc2s1` yielded a pKa of 6.39. `OB(O)c1cc2cc(CNc3ccc(Cl)c(Cl)c3)ccc2s1` came in with a pKa in data set [1] of 6.39. In the data set with Escherichia coli, this compound came in with an MIC of 147 µM. In data set [1], `COc1ccc(NCc2ccc3sc(B(O)O)cc3c2)cc1OC` returned a pKa of 6.39. The same measure, in the same setting: then `OB(O)c1cc2cc(CBr)ccc2s1`, with 6.39; and `OB(O)c1cc2cc(CN3CCNCC3)ccc2s1`, with 6.39. For the compound `CC1(C)S[C@@H]2[C@H](NC(=O)[C@H](N)c3ccccc3)C(=O)N2[C@H]1C(=O)O` [AMPICILLIN], in the data set with Escherichia coli, the MIC worked out at 512 µg/mL.

The values above are taken from ChEMBL document CHEMBL1138258, “Optimizing cell permeation of an antibiotic resistance inhibitor for improved efficacy” (J Med Chem, 2007).
